Legend:
myeloma cells = settings: cited from earlier work
RPMI-8226 cells [1] = assay: MTT assay; format: cell-based, human; settings: RPMI-8226, 48 hours
RPMI-8226 cells [2] = format: cell-based, human
In short: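 RPMI-8226 myeloma cells were exposed to a range of test-compound concentrations for 48 h, with lovastatin 10 μM as positive control. Lysates were immunoblotted for unmodified Rap1a (antibody detects only unmodified protein), H-Ras and β-tubulin (loading), and the same lysates were used for a lambda light chain ELISA (% of untreated control; mean ± SD, n=3; two-tailed t-test, p<0.05). LEC is the lowest concentration giving a visible unmodified Rap1a band plus a significant light chain rise.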

Structure (SMILES)	cytotoxicity in MTT assay (RPMI-8226 cells [1])	also measured
CC(C)=CCC/C(C)=C/Cn1cc(CC(C)(P(=O)([O-])[O-])P(=O)([O-])[O-])nn1.[Na+].[Na+].[Na+].[Na+] [Compound 3]		increase in potency in cellular assays compared to the parent compound 1 (myeloma cells): 5 fold
CCC(Cc1cn(C/C=C(\C)CCC=C(C)C)nn1)(P(=O)([O-])[O-])P(=O)([O-])[O-].[Na+].[Na+].[Na+].[Na+] [Compound 4]		decrease in potency in cellular assays (relative to 1) (myeloma cells): five-fold
CC(C)=CCC/C(C)=C/Cn1cc(CC(F)(P(=O)([O-])[O-])P(=O)([O-])[O-])nn1.[Na+].[Na+].[Na+].[Na+] [Compound 7, (2-[1-(3,7-Dimethyl-octa-2,6-dienyl)-1H-[1,2,3]triazol-4-yl]-1-fluoro-1-phosphono-ethyl)-phosphonic acid]	induced cytotoxicity	
C=C(Cc1cn(C/C=C(\C)CCC=C(C)C)nn1)P(=O)([O-])[O-].[Na+].[Na+] [Compound 11]	neither of the monophosphonates (11, 27), induced cytotoxicity	
CC(C)=CCC/C(C)=C/Cn1cc(CC(CN)(P(=O)([O-])[O-])P(=O)([O-])[O-])nn1.[Na+].[Na+].[Na+].[Na+] [Compound 17]	induced cytotoxicity	
CC(C)=CCC/C(C)=C/Cn1cc(CCP(=O)([O-])[O-])nn1.[Na+].[Na+] [Compound 27]	neither of the monophosphonates (11, 27), induced cytotoxicity	
CC(C)=CCC/C(C)=C/Cn1cc(C=C(P(=O)([O-])[O-])P(=O)([O-])[O-])nn1.[Na+].[Na+].[Na+].[Na+] [Compound 29, Disodium [1-[bis(sodiooxy)phosphoryl]-2-[1-[3,7-dimethylocta-2,6-dien-1-yl]-1H-1,2,3-triazol-4-yl]ethenyl]phosphonate]	induced cytotoxicity	potency in cellular assays relative to cyclopropyl derivative 31 (RPMI-8226 cells [2]): two-fold more potent
CC(C)=CCC/C(C)=C/Cn1cc(CC(O)(P(=O)([O-])[O-])P(=O)([O-])[O-])nn1.[Na+].[Na+].[Na+].[Na+] [Compound 37]	induced cytotoxicity	

— article PMC8370032 (Bioorganic & medicinal chemistry, 2021)
